Measured values as given in ChEMBL document CHEMBL5247578, “Effective synthesis of benzimidazoles-imidazo[1,2-a]pyrazine conjugates: A comparative study of mono-and bis-benzimidazoles for antitumor activity” (Eur J Med Chem, 2019).

Tests used:
[1] = n-Octanol/phosphate buffer partition coefficient, logP of the compound at pH 7.4 incubated for 85 mins by shake-flask method; assay type: physicochemical
Procedure, shortened: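 Octanol–water partition by shake-flask: n-octanol with 0.15 M phosphate buffer pH 7.4 at 10:1 volumes. Buffer-phase absorbance read before mixing, then shaken 50 min and centrifuged at 2500 rpm for 35 min. Buffer absorbance read again; P = (Ai−Af)/Af × Vw/Vo.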

MDA-MB-468 = assay: Antiproliferative activity against human MDA-MB-468 cells assessed as cell growth inhibition at 10 uM incubated for 48 hrs by sulforhodamine B assay relative to control; assay type: functional
Procedure, shortened: (§1)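 NCI-60 single-dose screen at 10^-5 M. Cells grown in RPMI 1640 with 5% FBS and 2 mM L-glutamine, plated at 5,000–40,000 cells/well, and preincubated 24 h. Drug (DMSO stock) added and incubated 48 h at 37 °C, 5% CO2. Adherent cells fixed with cold TCA, stained with 0.4% SRB in 1% acetic acid, dye solubilized in 10 mM trizma base, A515 read. Percent growth taken against time-zero and untreated control.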

T47D = assay: Antiproliferative activity against human T47D cells assessed as cell growth inhibition at 10 uM incubated for 48 hrs by sulforhodamine B assay relative to control; assay type: functional; procedure, shortened: as §1
Hs-578T = assay: Antiproliferative activity against human Hs-578T cells assessed as cell growth inhibition at 10 uM incubated for 48 hrs by sulforhodamine B assay relative to control; assay type: functional; procedure, shortened: as §1
DU-145 = assay: Antiproliferative activity against human DU-145 cells assessed as cell growth inhibition at 10 uM incubated for 48 hrs by sulforhodamine B assay relative to control; assay type: functional
Procedure, shortened: (§2)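 NCI-60 one-dose prescreen at 10^-5 M. Cells grown in RPMI 1640 with 5% FBS and 2 mM glutamine, preincubated 24 h, then exposed 48 h at 37 °C. Adherent lines TCA-fixed, SRB-stained, A515 read. Growth percent relative to time-zero and control; negative values mean cell kill.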

PC-3 = assay: Antiproliferative activity against human PC-3 cells assessed as cell growth inhibition at 10 uM incubated for 48 hrs by sulforhodamine B assay relative to control; assay type: functional; procedure, shortened: as §1
RXF 393 = assay: Antiproliferative activity against human RXF 393 cells assessed as cell growth inhibition at 10 uM incubated for 48 hrs by sulforhodamine B assay relative to control; assay type: functional; procedure, shortened: as §1
ACHN = assay: Antiproliferative activity against human ACHN cells assessed as cell growth inhibition at 10 uM incubated for 48 hrs by sulforhodamine B assay relative to control; assay type: functional
Procedure, shortened: (§3)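 Single-dose NCI-60 prescreen at 10^-5 M. Cells in RPMI 1640 with 5% FBS and 2 mM L-glutamine, seeded 5,000–40,000 cells/well with 24 h preincubation, then drug exposure for 48 h at 37 °C under 5% CO2. Growth read by SRB staining of TCA-fixed cells at 515 nm against time-zero and untreated controls. Negative growth values denote cell kill.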

A498 = assay: Antiproliferative activity against human A498 cells assessed as cell growth inhibition at 10 uM incubated for 48 hrs by sulforhodamine B assay relative to control; assay type: functional; procedure, shortened: as §3
OVCAR-8 = assay: Antiproliferative activity against human OVCAR-8 cells assessed as cell growth inhibition at 10 uM incubated for 48 hrs by sulforhodamine B assay relative to control; assay type: functional; procedure, shortened: as §1
OVCAR-5 = assay: Antiproliferative activity against human OVCAR-5 cells assessed as cell growth inhibition at 10 uM incubated for 48 hrs by sulforhodamine B assay relative to control; assay type: functional; procedure, shortened: as §1
OVCAR-3 = assay: Antiproliferative activity against human OVCAR-3 cells assessed as cell growth inhibition at 10 uM incubated for 48 hrs by sulforhodamine B assay relative to control; assay type: functional; procedure, shortened: as §1
UACC-62 = assay: Antiproliferative activity against human UACC-62 cells assessed as cell growth inhibition at 10 uM incubated for 48 hrs by sulforhodamine B assay relative to control; assay type: functional; procedure, shortened: as §1
SK-MEL-2 = assay: Antiproliferative activity against human SK-MEL-2 cells assessed as cell growth inhibition at 10 uM incubated for 48 hrs by sulforhodamine B assay relative to control; assay type: functional; procedure, shortened: as §1
LOX IMVI = assay: Antiproliferative activity against human LOX IMVI cells assessed as cell growth inhibition at 10 uM incubated for 48 hrs by sulforhodamine B assay relative to control; assay type: functional; procedure, shortened: as §1
U-251 = assay: Antiproliferative activity against human U-251 cells assessed as cell growth inhibition at 10 uM incubated for 48 hrs by sulforhodamine B assay relative to control; assay type: functional; procedure, shortened: as §1
SNB-75 = assay: Antiproliferative activity against human SNB-75 cells assessed as cell growth inhibition at 10 uM incubated for 48 hrs by sulforhodamine B assay relative to control; assay type: functional; procedure, shortened: as §1
SF-268 = assay: Antiproliferative activity against human SF-268 cells assessed as cell growth inhibition at 10 uM incubated for 48 hrs by sulforhodamine B assay relative to control; assay type: functional; procedure, shortened: as §1
KM12 = assay: Antiproliferative activity against human KM12 cells assessed as cell growth inhibition at 10 uM incubated for 48 hrs by sulforhodamine B assay relative to control; assay type: functional; procedure, shortened: as §1
HT-29 = assay: Antiproliferative activity against human HT-29 cells assessed as cell growth inhibition at 10 uM incubated for 48 hrs by sulforhodamine B assay relative to control; assay type: functional; procedure, shortened: as §1
HCT-116 = assay: Antiproliferative activity against human HCT-116 cells assessed as cell growth inhibition at 10 uM incubated for 48 hrs by sulforhodamine B assay relative to control; assay type: functional; procedure, shortened: as §2
NCI-H522 = assay: Antiproliferative activity against human NCI-H522 cells assessed as cell growth inhibition at 10 uM incubated for 48 hrs by sulforhodamine B assay relative to control; assay type: functional; procedure, shortened: as §1
NCI-H460 = assay: Antiproliferative activity against human NCI-H460 cells assessed as cell growth inhibition at 10 uM incubated for 48 hrs by sulforhodamine B assay relative to control; assay type: functional; procedure, shortened: as §1
EKVX = assay: Antiproliferative activity against human EKVX cells assessed as cell growth inhibition at 10 uM incubated for 48 hrs by sulforhodamine B assay relative to control; assay type: functional; procedure, shortened: as §2
A549 = assay: Antiproliferative activity against human A549 cells assessed as cell growth inhibition at 10 uM incubated for 48 hrs by sulforhodamine B assay relative to control; assay type: functional; procedure, shortened: as §3
SR = assay: Antiproliferative activity against human SR cells assessed as cell growth inhibition at 10 uM incubated for 48 hrs by sulforhodamine B assay relative to control; assay type: functional; procedure, shortened: as §1
RPMI-8226 = assay: Antiproliferative activity against human RPMI-8226 cells assessed as cell growth inhibition at 10 uM incubated for 48 hrs by sulforhodamine B assay relative to control; assay type: functional; procedure, shortened: as §1
HL-60 = assay: Antiproliferative activity against human HL-60 cells assessed as cell growth inhibition at 10 uM incubated for 48 hrs by sulforhodamine B assay relative to control; assay type: functional; procedure, shortened: as §2
CCRF-CEM = assay: Antiproliferative activity against human CCRF-CEM cells assessed as cell growth inhibition at 10 uM incubated for 48 hrs by sulforhodamine B assay relative to control; assay type: functional; procedure, shortened: as §3
M14 = assay: Antiproliferative activity against human M14 cells assessed as cell growth inhibition at 10 uM incubated for 48 hrs by sulforhodamine B assay relative to control; assay type: functional; procedure, shortened: as §1
SW-620 = assay: Antiproliferative activity against human SW620 cells assessed as cell growth inhibition at 10 uM incubated for 48 hrs by sulforhodamine B assay relative to control; assay type: functional; procedure, shortened: as §1

Structure (SMILES)	logD at 1.417 h [1]	inhibition at 10 µM (T47D) [%]	inhibition at 10 µM (Hs-578T) [%]	inhibition at 10 µM (DU-145) [%]	inhibition at 10 µM (PC-3) [%]	inhibition at 10 µM (RXF 393) [%]	inhibition at 10 µM (ACHN) [%]	inhibition at 10 µM (A498) [%]	inhibition at 10 µM (OVCAR-8) [%]	inhibition at 10 µM (OVCAR-3) [%]	inhibition at 10 µM (UACC-62) [%]	inhibition at 10 µM (SK-MEL-2) [%]	inhibition at 10 µM (LOX IMVI) [%]	inhibition at 10 µM (U-251) [%]	inhibition at 10 µM (SNB-75) [%]	inhibition at 10 µM (SF-268) [%]	inhibition at 10 µM (KM12) [%]	inhibition at 10 µM (HT-29) [%]	inhibition at 10 µM (HCT-116) [%]	inhibition at 10 µM (NCI-H522) [%]	further results
Cc1cccc(-c2cn3ccnc3c(-c3ccc4ncn(Cc5ccccc5)c4c3)n2)c1	2.16	86	8.47	14.2	24.8	2.01	12.4	22.1	11.5	13.9	2.46	6.34	14.8	19.4	21.7	7.22	22.1	42	36.7	28.4	inhibition at 10 µM (MDA-MB-468): 16.6%; inhibition at 10 µM (OVCAR-5): 6.64%; inhibition at 10 µM (NCI-H460): 10.1%; inhibition at 10 µM (EKVX): 22.3%; inhibition at 10 µM (A549): 14.9%; inhibition at 10 µM (SR): 11%; inhibition at 10 µM (RPMI-8226): 37.5%; inhibition at 10 µM (HL-60): 18.2%; inhibition at 10 µM (CCRF-CEM): 21.1%
c1cn2cc(-c3ccc4c(c3)ncn4C3CCCCC3)nc(-c3ccc4ncn(C5CCCCC5)c4c3)c2n1	1.9	44.7	23.6	8.72	45	37.4	5.48	16.3	42.6	3.05	29.3	13.7	25.9	38.7	24.8	18.4	30.6	58.2	29.1	28.5	inhibition at 10 µM (MDA-MB-468): 14.9%; inhibition at 10 µM (OVCAR-5): 1.44%; inhibition at 10 µM (M14): 6.98%; inhibition at 10 µM (NCI-H460): 11.9%; inhibition at 10 µM (EKVX): 60.2%; inhibition at 10 µM (A549): 25.3%; inhibition at 10 µM (SR): 50%; inhibition at 10 µM (RPMI-8226): 70.8%; inhibition at 10 µM (HL-60): 30%; inhibition at 10 µM (CCRF-CEM): 46.1%
O=Cc1ccc(-c2cn3ccnc3c(-c3ccc4ncn(C5CCCCC5)c4c3)n2)cc1	1.5	98	45.5	24.3	19	25	11.6	11.2	44	23.7	37.1	27.8	46.9	32	21.4	27.1	3.69	17.5	92.6	25.2	inhibition at 10 µM (M14): 23%; inhibition at 10 µM (SW-620): 4.21%; inhibition at 10 µM (NCI-H460): 37.8%; inhibition at 10 µM (EKVX): 20.9%; inhibition at 10 µM (SR): 47.5%; inhibition at 10 µM (RPMI-8226): 82.5%; inhibition at 10 µM (HL-60): 16.5%; inhibition at 10 µM (CCRF-CEM): 77.9%
